From PubChem BioAssay AID1046 (PCMD, 2008)
In all, about 220,000 compounds went through this assay and about 560 (0.25%) were called active.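 The calls were made as follows: active = inhibition at or above 40%; inactive = inhibition below 40%.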 What follows is part of a selection rich in actives, with near analogues and random picks from the rest.

molecular target: Prothrombin (Homo sapiens) (UniProt P00734); experiment: human alpha-thrombin inhibitors, primary screen, counter-screen for coagulation protease inhibitor project, biochemical, 1536-well, fluorogenic AMC substrate (AID 1046); conditions: Boc-VPR-AMC fluorogenic substrate cleavage, at 5 µM, hits give high values;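 also: 0% = enzyme with no compound and 100% = wells without enzyme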
Method in brief: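 Test system: human alpha-thrombin protein / Dosing: one concentration per compound, 5 µM, with 0.2% DMSO / Medium: pH 7.5 Tris-saline with Tween 20 / Benchmarks: no-compound enzyme wells and no-enzyme blanks / Read-out basis: percent inhibition of thrombin substrate cleavage / Timing: reaction at room temperature / Measured by: fluorescence, ex 355 nm, em 460 nm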

Row | Compound | inhibition
1 | O=C(Cc1ccccc1)n1nc(-c2ccccc2)nc1NCc1ccco1 | 75.1% (active)
2 | CSc1nc(-c2ccco2)nn1C(=O)c1ccccc1Cl | 0.04% (inactive)
3 | Cn1c(=O)c(=O)n(C)c2cc(S(=O)(=O)NCCN3CCN(c4ccccc4F)CC3)ccc21 | -4.5% (inactive)
4 | COc1c(C)cc(C(=O)C2CCCN(S(=O)(=O)c3c(C)noc3C)C2)cc1C (stereo unspecified) | 41.9% (active)
5 | CC1=C(C)CC(C(=O)NNC(=O)c2ccccc2O)C(C(=O)O)C1 (stereo unspecified) | -3.8% (inactive)
6 | CC1(C)CC(=O)c2cnc3nc4ccccc4n3c2C1 | -14.5% (inactive)
7 | C=CCC(Nc1ccccc1)c1cccc(OC)c1OC (stereo unspecified) | -13% (inactive)
8 | COc1ccc(-c2nn(C)c(=O)c3ccccc23)cc1CNC(=O)C1CCCCC1 | 70.8% (active)
9 | Cc1cc(C(=O)COc2ccccc2[N+](=O)[O-])c(C)n1-c1cccc(S(=O)(=O)N2CCOCC2)c1 | 5.89% (inactive)
10 | Cc1c([N+](=O)[O-])c(N)nn1C | 5.35% (inactive)
11 | O=C(Nn1cnnc1)c1ccc([N+](=O)[O-])cc1 | -7.16% (inactive)
12 | CN1CCN(c2ncc3c(n2)CC(c2ccccc2F)CC3=O)CC1 (stereo unspecified) | -5.02% (inactive)
13 | CCOC(=O)C1(C)NC(c2ccco2)C2C(=O)N(c3ccccc3)C(=O)C21 (stereo unspecified) | -2.99% (inactive)
14 | C/C(=C/C(=O)N1CCN(C)CC1)C(=O)O | 103% (active)
15 | COc1cccc(NC(=O)C2CCCN2C(=O)OCc2ccccc2)c1 (stereo unspecified) | -12.3% (inactive)
16 | CC(=O)N/C(=C\c1ccc(F)cc1)C(=O)NC(Cc1ccccc1)C(=O)O (stereo unspecified) | -5.05% (inactive)

Row | Compound | inhibition
17 | CSc1nc(-c2ccco2)nn1C(=O)CCc1ccccc1 | 99.4% (active)
18 | COc1ccc(C/C(C)=N/NC(=O)c2cc(C)oc2C)cc1 | 0.98% (inactive)
19 | CN(C)C(CNC(=O)c1cccc(C#N)c1)c1ccco1 (stereo unspecified) | -12.4% (inactive)
20 | CN(c1ccc(OCC(=O)OCC(=O)Nc2cccc([N+](=O)[O-])c2)cc1)S(=O)(=O)c1ccc(F)cc1 | 2.69% (inactive)
21 | CCc1ccc(CNC(=O)CCc2nc(-c3cccs3)no2)cc1 | 6.55% (inactive)
22 | Cc1cccc(NC(=S)Nc2ccc(Cl)c(Cl)c2)c1 | 0.05% (inactive)
23 | N/C(=N\OS(=O)(=O)c1cccc([N+](=O)[O-])c1)c1ccncc1 | -6.25% (inactive)
24 | Cc1ccc(C)n1NC(=O)c1ccc([N+](=O)[O-])cc1 | -0.02% (inactive)
25 | O=C(Cc1ccccc1)N1N=C(c2ccncc2)CC1(O)C(F)(F)F (stereo unspecified) | 2.25% (inactive)
26 | O=C(CC1C(=O)NCCN1Cc1ccc(-c2ccccc2)cc1)NCC1CCOCC1 (stereo unspecified) | -6.7% (inactive)
27 | CN(C(=O)CSc1nnc(Nc2ccccc2)s1)C1CCS(=O)(=O)C1 (stereo unspecified) | -0.79% (inactive)
28 | O=c1[nH]n(-c2ccc([N+](=O)[O-])cc2)c(=O)c2ccccc12 | -6.59% (inactive)
29 | O=C(c1cccc(S(=O)(=O)N2CCCC2)c1)N(Cc1ccco1)C1CCS(=O)(=O)C1 (stereo unspecified) | -1.64% (inactive)
30 | CCO[C@@H]1OC(C(=O)NC2CC2)=C[C@H](C)[C@H]1CCCO | -5.9% (inactive)
31 | Cc1ccc(C)c(NC(=S)NCC(c2cccnc2)N2CCOCC2)c1 (stereo unspecified) | -3.59% (inactive)
